KCNQ1 inh: human KCNQ1 channel inhibition; CHO-K1 KCNQ1, FluxOR thallium flux fluorescence; active compounds read high; B-score at 10 µM; 310,000 compounds, 1.3% hits; AID 2642;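 active means compounds whose thallium flux B-score, printed positive for inhibition, exceeds three library SD while starting fluorescence stays within three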;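 further: channel opened by potassium depolarization with thallium stimulus after 20 min compound exposure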
KCNK9 block: human KCNK9 channel inhibition | HEK293 KCNK9, FluxOR thallium flux fluorescence; active compounds read low | B-score at 10 µM | Q9NPC2 | AID 488922 | 310,000 compounds, 1.2% hits;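 active means ratio B-score over 3 SD below the library mean, with starting fluorescence within 5 SD of its mean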;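 further: negative B-score means less thallium flux so channel inhibition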
hERG rescue: shields human hERG channel from block by proarrhythmic agents; Q12809; CHO-hERG, FluxOR thallium flux, dofetilide IC70 present; activation (rescue from dofetilide block), less the hit threshold, % at 10 µM; 310,000 compounds, 0.51% hits;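 active means activation above the mean of controls blocked by dofetilide plus 5 SD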;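 further: thallium influx through hERG after potassium depolarization seen as dye fluorescence rise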
Kir21 inh: Kir2.1 (mouse) channel inhibition; 310,000 compounds, 0.85% hits; HEK293-Kir2.1, FluxOR thallium flux fluorescence; active compounds read low; AID 1672; B-score at 10 µM; P35561;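 active means fluorescence ratio B-score at or below minus 3 SD of library scores, with starting-brightness B-score within 2 SD, cut at about -4.2 in these data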;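 further: channel flux triggered by added potassium and thallium sulfate stimulus; B-score of peak minus minimum fluorescence over baseline after thallium stimulus; more negative B-score means stronger Kir2.1 block with less thallium influx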
Target sequence (P35561 whole entry, looked up): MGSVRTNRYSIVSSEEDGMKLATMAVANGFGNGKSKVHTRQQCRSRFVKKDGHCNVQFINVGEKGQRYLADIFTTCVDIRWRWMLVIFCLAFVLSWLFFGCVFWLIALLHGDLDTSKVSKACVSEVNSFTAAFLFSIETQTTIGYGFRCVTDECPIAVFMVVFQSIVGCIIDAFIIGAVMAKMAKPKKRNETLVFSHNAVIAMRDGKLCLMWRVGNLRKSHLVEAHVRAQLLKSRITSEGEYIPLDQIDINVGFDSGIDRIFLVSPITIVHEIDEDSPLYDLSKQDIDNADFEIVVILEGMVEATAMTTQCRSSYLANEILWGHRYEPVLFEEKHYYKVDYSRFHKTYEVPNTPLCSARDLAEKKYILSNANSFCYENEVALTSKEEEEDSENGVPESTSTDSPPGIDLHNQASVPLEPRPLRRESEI
KCNK3 block: human KCNK3 channel inhibition, primary screen; O14649; CHO-KCNK3 thallium flux, FluxOR fluorescence; active compounds read low; B-score at 10 µM; 340,000 compounds, 0.84% hits; AID 602410;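 active means B-score under library mean minus 4 SD, starting fluorescence ratio at most library mean plus 5 SD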;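 further: more negative B-score means stronger inhibition of thallium flux through KCNK3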
Target sequence (O14649 whole entry, looked up): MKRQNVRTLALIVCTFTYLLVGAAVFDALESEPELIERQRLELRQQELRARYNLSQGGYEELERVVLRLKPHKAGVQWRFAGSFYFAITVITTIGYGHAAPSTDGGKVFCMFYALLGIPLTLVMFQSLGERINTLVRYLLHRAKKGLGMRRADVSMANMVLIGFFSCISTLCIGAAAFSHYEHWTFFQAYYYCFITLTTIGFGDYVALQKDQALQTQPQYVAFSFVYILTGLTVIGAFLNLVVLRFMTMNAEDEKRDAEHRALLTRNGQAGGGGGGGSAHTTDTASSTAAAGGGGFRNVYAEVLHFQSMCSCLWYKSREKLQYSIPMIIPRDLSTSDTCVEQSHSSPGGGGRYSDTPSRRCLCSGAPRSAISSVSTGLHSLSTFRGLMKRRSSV
KCNQ1 pot: potentiates or activates the human KCNQ1 potassium channel. 310,000 compounds, 0.35% hits. AID 2648. P51787. B-score at 10 µM. CHO-K1 KCNQ1, thallium flux FluxOR fluorescence; active compounds read high;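 active means fluorescence ratio B-score, a plate-corrected score, at least three library SD, with initial intensity B-score within 5 SD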
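Test system: CHO-K1 cells stably expressing KCNQ1 / Medium: assay buffer / Also added: depolarizing K+/Tl+ stimulus, K2SO4 and Tl2SO4 each 12.5 mM in 5x stock / Incubation: 90 min dye loading and 20 min compound exposure, both at room temperature / Signal: thallium influx via FluxOR fluorescence, kinetic imaging / Evaluation: B score of baseline-normalized fluorescence ratio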
KCNQ1 block val: reconfirmed blocker of the human KCNQ1 potassium channel. 1,600 compounds, 93% hits. AID 588353. shares compounds with KCNQ1 inh. inhibition, % at 10 µM. KCNQ1 cell line, FluxOR thallium flux fluorescence;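 active means primary screen active, with duplicate mean exceeding buffer control mean plus 3 SD of buffer wells, cut at about 28% in these data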
CHO Tl flux: counter-screen for KCNQ1 inhibitors: effect in parental CHO cells | shares compounds with KCNQ1 inh | parental CHO-K1, FluxOR thallium flux fluorescence ratio; active compounds read low; zero means no signal rise above baseline | fluorescence ratio (Tl flux) at 10 µM | 1,600 compounds, 21% hits | AID 588366;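 active means mean of duplicate thallium-flux fluorescence ratios in parental host cells more than 5 SD below the buffer control mean, cut at about 0.38 in these data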;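 further: ratio is peak minus minimum fluorescence divided by baseline fluorescence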
KCNQ1 ephys val: human KCNQ1 inhibition validated by electrophysiology; calls only at 10 µM; 490 compounds, 20% hits; AID 624120; KCNQ1-CHO cells, automated patch clamp current; shares compounds with KCNQ1 inh;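 active means KCNQ1 current drop exceeding 3 SD of negative control wells, seen in both duplicate runs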;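 further: steady state current during a 2 s step from -80 to +40 mV; negative values mean current inhibition and positive values mean potentiation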
KCNQ2 spec: KCNQ1 inhibitor that also blocks rat KCNQ2 channel; shares compounds with KCNQ1 inh; KCNQ2 cells, FluxOR thallium flux fluorescence; inhibition, % at 10 µM; 1,600 compounds, 71% hits; AID 651746;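 active means mean percent inhibition of the KCNQ2 thallium signal more than 5 SD above the buffer-only control wells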;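 further: KCNQ2 expressed in CHO cells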
KCNQ1-KCNE1 inh: KCNQ1 inhibitor that also blocks human KCNQ1/KCNE1 channel | shares compounds with KCNQ1 inh | KCNQ1/KCNE1 cells, FluxOR thallium flux fluorescence | inhibition, % at 10 µM | 1,600 compounds, 77% hits;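 active means mean percent inhibition of duplicate wells above the buffer-only control mean plus 3 SD of those controls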
KCNK9 block conf: human KCNK9 inhibitor confirmation. shares compounds with KCNK9 block. HEK293 KCNK9 cells, FluxOR thallium flux fluorescence. inhibition, % at 10 µM. 4,900 compounds, 43% hits;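 active means thallium signal inhibited by more than 5 SD of the compound-free buffer control wells, on both duplicate plates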
Kir2-1 spec: tests whether KCNK9 modulators also affect mouse Kir2.1; shares compounds with KCNK9 block; Kir2.1 cells, FluxOR thallium flux fluorescence; inhibition, % at 10 µM; 4,900 compounds, 4% hits;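 active means thallium signal drop more than 5 SD beyond the mean of the no-compound control wells, seen in both duplicate plates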;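 further: signal is fluorescence rise after thallium addition divided by baseline fluorescence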
KCNK9 uninduced: non-induced cell nonspecific activity of KCNK9 modulators; shares compounds with KCNK9 block; non-induced KCNK9-HEK293, FluxOR thallium flux; inhibition, % at 10 µM; 4,900 compounds, 40% hits; AID 492997;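 active means thallium signal drop beyond 5 SD of the untreated control mean, on both duplicate plates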
A number is an active result; 0 = inactive; - = no result given; + = active, no number. Only some compounds are listed: those with a hit (about 3.7% of all), similar ones and a draw of the others.

SMILES | KCNQ1 inh | KCNK9 block | hERG rescue | Kir21 inh | KCNK3 block | KCNQ1 pot | KCNQ1 block val | CHO Tl flux | KCNQ2 spec | KCNQ1-KCNE1 inh | others
Cc1cccc(C)c1OC1(c2ccccc2)OC(=O)c2ccccc21 (stereo unspecified) | 9 | -19 | 0 | 0 | 0 | 0 | 106 | 0 | 98% | 138% | KCNQ1 ephys val=0;KCNK9 block conf=55%;Kir2-1 spec=32%;KCNK9 uninduced=44%
CCCNC(=O)C1(CC2CC(c3ccccc3)=NO2)CCN(C(=O)C2CCCC2)CC1 (stereo unspecified) | - | - | - | - | 0 | - | - | - | - | -
CCCCn1c(/N=C/c2ccc(N(C)C)cc2)nc2ccccc21 | 11 | -12 | 0 | 0 | -11 | 0 | 170 | 0.3 | 135% | 94% | KCNK9 block conf=30%;Kir2-1 spec=0;KCNK9 uninduced=55%
COc1ccc(CCC(C)NCCc2ccc(Cl)cc2Cl)cc1 (stereo unspecified) | 14 | 0 | 0 | -13 | 0 | 0 | 99 | 0 | 96% | 106%
CCCCCN(C(=O)CCC(=O)OCCOc1cccc(Cl)c1)c1c(N)n(CCCC)c(=O)[nH]c1=O | 0 | 0 | 0 | 0 | 0 | 0 | - | - | - | -
Cc1cc(C(=O)OCC(=O)NCCCN2CCCC2=O)c2ccccc2n1 | 11 | 0 | 0 | 0 | 0 | 0 | 0 | 0 | 0 | 73%
COC(=O)C1=C(C)N(Cc2ccccc2)C(=S)N[C@H]1c1cccc(F)c1 | 0 | 0 | 0 | 0 | 0 | 0 | - | - | - | -
COc1cc(CN(C)CC2CCCN(CCc3ccccc3F)C2)cc(Cl)c1OC (stereo unspecified) | 0 | 0 | 0 | -4.9 | 0 | 0 | - | - | - | - | KCNK9 block conf=0;Kir2-1 spec=0;KCNK9 uninduced=0
CCCS(=O)(=O)Nc1ccc(N2CCCCC2)c(S(=O)(=O)Nc2ccccc2OC)c1 | - | - | - | - | 0 | - | - | - | - | -
Nn1c(SCc2ccccc2F)nnc1-c1ccncc1 | 0 | 0 | 0 | 0 | 0 | 0 | - | - | - | -
O=C(c1ccc(Cl)c(Cl)c1)N(Cc1ccco1)c1ccc(O)cc1 | 7 | -11 | 0 | -4.3 | 0 | 0 | 84 | 0 | 106% | 118% | KCNK9 block conf=40%;Kir2-1 spec=32%;KCNK9 uninduced=42%
CCOC(=O)c1sc2nc(CC(=O)OC)nc(N3CCN(c4ccccn4)CC3)c2c1C | 8 | 0 | 0 | 0 | 0 | 0 | 112 | 0 | 110% | 140% | KCNQ1 ephys val=0;KCNK9 block conf=0;Kir2-1 spec=0;KCNK9 uninduced=0
O=C(Nc1ccc(Oc2cccc3ccccc23)cc1)c1ccco1 | 11 | -14 | 0 | 0 | 0 | 0 | 160 | 0.29 | 0 | + | KCNK9 block conf=54%;Kir2-1 spec=0;KCNK9 uninduced=31%
CCN(CC)S(=O)(=O)c1cccc(NC(=O)Nc2cccc(C(F)(F)F)c2)c1 | 11 | 0 | 0 | 0 | 0 | 0 | 158 | 0.3 | 121% | 127% | KCNK9 block conf=0;Kir2-1 spec=0;KCNK9 uninduced=0
NNC(=O)c1ccc(Cn2cc(Cl)cn2)cc1 | 0 | 0 | 0 | 0 | 0 | 0 | - | - | - | -
O=C(Nc1ccc(Cl)c(Cl)c1)N1CCSC1c1ccco1 (stereo unspecified) | 10 | -11 | 0 | 0 | 0 | 0 | 111 | 0.37 | 0 | 118% | KCNK9 block conf=53%;Kir2-1 spec=0;KCNK9 uninduced=0
Cc1ccc(-c2[nH]ncc2/C=N/n2c(COc3ccccc3)nc3ccccc3c2=O)cc1 | 0 | 0 | 0 | 0 | 0 | 0 | - | - | - | -
CCOc1ccc(OC(=O)NC(c2ccccc2)C(Cl)(Cl)Cl)cc1 (stereo unspecified) | 8 | 0 | 0 | 0 | 0 | 0 | 111 | 0 | 101% | 168% | KCNK9 block conf=0;Kir2-1 spec=0;KCNK9 uninduced=0
Cc1cc(N2CCC(C)CC2)c(F)cc1[N+](=O)[O-] | 0 | 0 | 0 | 0 | 0 | 0 | - | - | - | -
O=C(CCC1CCCCC1)Nc1nnc(C(F)(F)F)s1 | 6 | 0 | 0 | 0 | 0 | 0 | 64 | 0 | 0 | 34%
CC1CCN(S(=O)(=O)c2nnc(NC(=O)c3cccc(Cl)c3)s2)CC1 | 9 | 0 | 0 | 0 | 0 | 0 | 32 | 0 | 0 | 0
CC(Sc1nnc(N)s1)C(=O)c1c(N)n(C)c(=O)n(C)c1=O (stereo unspecified) | - | - | - | - | 0 | - | - | - | - | -
CCCCOc1ccc(Br)cc1CSC(=N)N | 7 | 0 | 0 | -7.55 | 0 | 0 | 89.5 | 0 | 60.0% | 0 | KCNQ1 ephys val=+
CCOC(=O)C(C)Sc1nc2c(c(-c3cccs3)c1C#N)CCC2 (stereo unspecified) | 0 | 0 | 0 | 0 | 0 | 0 | - | - | - | - | KCNK9 block conf=0;Kir2-1 spec=0;KCNK9 uninduced=0
CCOc1ccccc1CN1CCNC(=O)C1CC(=O)NCc1nccn1CC (stereo unspecified) | 0 | 0 | 0 | 0 | 0 | 0 | - | - | - | -
SMILES | KCNQ1 inh | KCNK9 block | hERG rescue | Kir21 inh | KCNK3 block | KCNQ1 pot | KCNQ1 block val | CHO Tl flux | KCNQ2 spec | KCNQ1-KCNE1 inh | others
COc1cc(/C=N/NC(=O)C2COc3ccccc3O2)cc(OC)c1OC (stereo unspecified) | 0 | 0 | 0 | 0 | 0 | 0 | - | - | - | -
CCOC(=O)c1cnc(N)nc1C(F)(F)F | 0 | 0 | 0 | 0 | 0 | 0 | - | - | - | -
CCN1C(c2ccccc2)C(C)C(=O)C(C)C1c1ccccc1 (stereo unspecified) | 8 | 0 | 0 | 0 | 0 | 0 | 120 | 0 | 89% | 128% | KCNQ1 ephys val=0;KCNK9 block conf=0;Kir2-1 spec=0;KCNK9 uninduced=0
COc1ccc(OC)c(Nc2nc(C3CC3)nc3c2nnn3Cc2ccccc2)c1 | 0 | 0 | 0 | 0 | 0 | 0 | - | - | - | - | KCNK9 block conf=0;Kir2-1 spec=0;KCNK9 uninduced=0
CC12CCC(=O)N1C(C(=O)OCc1c(Cl)cccc1Cl)CS2 (stereo unspecified) | 0 | 0 | 0 | 0 | 0 | 0 | - | - | - | -
Cc1cccc(/C=C/c2onc(C)c2S(=O)(=O)N2CCC(C(=O)N3CCC(C)CC3)CC2)c1 | 6 | 0 | 0 | 0 | 0 | 0 | 52 | 0 | 0 | 56% | KCNK9 block conf=0;Kir2-1 spec=0;KCNK9 uninduced=0
C[C@H]1CN=C(Nc2ccccc2)N1CCCC1CCCCC1 | 0 | 0 | 0 | 0 | 0 | 0 | - | - | - | -
CCCCCCCN1C2=NCCCN2c2ccccc21 | 7 | 0 | 0 | 0 | 0 | 0 | 50 | 0 | 0 | 55%
Cc1nn(CCc2nn[nH]n2)c2nc(-c3ccc(Br)cc3)cc(C(F)(F)F)c12 | 8 | 0 | 0 | 0 | 0 | 0 | 76 | 0.38 | 101% | 59% | KCNK9 block conf=0;Kir2-1 spec=0;KCNK9 uninduced=0

Screens (PubChem)
